Source: PubChem (The Scripps Research Institute Molecular Screening Center)
Hits are enriched below; roughly 3.2% of the tested compounds scored in any of these assays.
PRMT1 FP inh – PRMT1 (human) inhibition, primary screen | recombinant PRMT1, activity-based probe fluorescence polarization | inhibition, % at 2.79 µM | 370,000 compounds, 1.3% hits | AID 652257;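 active means inhibition above about 21% made by adding two undisclosed values, limit read from the data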
Target sequence (Q99873 whole entry, looked up): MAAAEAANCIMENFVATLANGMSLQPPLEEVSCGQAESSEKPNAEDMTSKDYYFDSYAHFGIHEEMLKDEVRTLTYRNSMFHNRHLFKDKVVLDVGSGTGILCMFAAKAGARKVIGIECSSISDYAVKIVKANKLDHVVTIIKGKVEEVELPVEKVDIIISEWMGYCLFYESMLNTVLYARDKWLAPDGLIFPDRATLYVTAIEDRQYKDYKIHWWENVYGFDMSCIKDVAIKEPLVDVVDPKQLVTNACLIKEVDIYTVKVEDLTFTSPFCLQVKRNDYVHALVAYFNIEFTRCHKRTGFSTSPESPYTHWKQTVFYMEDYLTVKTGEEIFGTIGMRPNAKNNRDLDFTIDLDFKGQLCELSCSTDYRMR
DAGLB inh – diacylglycerol lipase beta (human) inhibition | Q8NCG7 | HEK293T DAGLB membrane lysate, EnzChek fluorogenic substrate | inhibition, % at 5.17 µM | 340,000 compounds, 0.059% hits | AID 504411; in the data active means inhibition above about 34%
rCAG RNA binder – molecules binding r(CAG) RNA repeats; r(CAG) RNA repeat, TO-PRO-1 dye displacement fluorescence; inhibition, % at 3 µM; 370,000 compounds, 1.3% hits; AID 651821;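 active means inhibition above the plate cutoff, the mean of all test compounds on that plate plus 3 SD, cut at about 35% in these data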;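 further: higher means more dye released from RNA so lower well fluorescence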
LEDGF integ inh – blocks HIV-1 LEDGF/p75-dependent DNA integration | TR-FRET IN-LEDGF/p75 DNA integration, Eu/Cy5 | inhibition, % at 3.7 µM | 370,000 compounds, 0.64% hits | AID 743269;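 active means inhibition above the screen-wide mean plus 3 SD, cut at about 13% in these data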;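 further: signal is the Cy5 over europium emission ratio at 671 and 618 nm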
HTRA1 inh – inhibitors of human serine peptidase HTRA1; AID 504803; recombinant HTRA1, FP-rhodamine activity-based probe, fluorescence polarization; inhibition, % at 5.96 µM; Q92743; 340,000 compounds, 0.5% hits; in the data active means inhibition above about 36%
ABHD4 inh – inhibitors of mouse ABHD4. inhibition, % at 8.92 µM. 370,000 compounds, 0.54% hits. Q8VD66. purified mABHD4, FP-Rh probe fluorescence polarization;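 active means inhibition exceeding the mean over every tested compound plus 3 SD, cut at about 30% in these data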
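Test system: mABHD4 protein; Read-out basis: % inhibition; Incubation: 45 min + 60 min at 25 °C; Repeats: single replicate; Technique: fluorescence polarization with parallel and perpendicular emission, 525/598 nm; Compound: 8.92 µM, single dose; Benchmarks: full inhibition S159A mutant plus DMSO, zero as sample-well median.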
rCAG bind conf – r(CAG) RNA repeat binding, confirmation | shares compounds with rCAG RNA binder | TO-PRO-1 dye displacement fluorescence | inhibition, % at 3 µM | 4,300 compounds, 70% hits;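 active means inhibition above a per-plate cutoff, the mean inhibition of sample wells plus 3 SD, cut at about 35% in these data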;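 further: loss of TO-PRO-1 fluorescence as compound displaces dye from 1x1 AA loop RNA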
DNA CAG counter – disrupts DNA CAG TO-PRO-1 complex, flagging rCAG hits | shares compounds with rCAG RNA binder | d(CAG) DNA oligo TO-PRO-1 dye displacement, fluorescence | inhibition, % at 3 µM | 4,300 compounds, 94% hits | AID 652068;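 active means inhibition above its plate's cutoff, the mean test-well inhibition plus 3 SD, cut at about 4.8% in these data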;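 further: hits displace the dye from DNA and so lower well fluorescence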
Numbers stand for hits; - = inactive; . = no result given.

SMILES | PRMT1 FP inh | DAGLB inh | rCAG RNA binder | LEDGF integ inh | HTRA1 inh | ABHD4 inh | rCAG bind conf | DNA CAG counter
C=CCSc1nnc2c(n1)OC(c1cccnc1)Nc1ccccc1-2 (stereo unspecified) | - | - | - | - | - | - | . | .
CC1=C(C(=O)OCC(C)C)C(c2cc3c(cc2Br)OCO3)NC(=O)N1C (stereo unspecified) | - | - | - | - | - | - | . | .
Nc1c(C(=O)N/N=C/c2cccnc2)oc2nc(-c3ccccc3)cc(-c3ccco3)c12 | - | . | - | - | . | - | . | .
COc1ccc(C(=O)O)cc1S(=O)(=O)Nc1cc(C(F)(F)F)ccc1N1CCCCC1 | - | - | 46 | - | - | - | - | 7.1
CCn1c(=O)c(C(=O)CN2CCN(Cc3ccc4c(c3)OCO4)CC2)c(N)n(Cc2ccccc2)c1=O | - | - | - | - | - | - | . | .
COc1cccc(/C=C2\Oc3cc(OCC(=O)N4CCC[C@H]4C(=O)O)ccc3C2=O)c1 | - | - | 37 | - | - | - | 44 | 13
Cc1ccc(C(=O)/C=C/c2cc(Br)cc(Br)c2O)o1 | - | - | 60 | - | - | - | 46 | 16
CC(C)c1ccc(CC(=O)N2CCC2(C)C(=O)NS(=O)(=O)c2ccc(Cl)s2)cc1 (stereo unspecified) | - | . | 40 | - | . | - | 41 | 11
O=C(O)c1ccccc1NS(=O)(=O)c1ccc(NN=Cc2ccccc2F)c([N+](=O)[O-])c1 | - | - | 84 | - | - | - | 92 | 72
S=c1[nH]nc(-c2cc(-c3ccccc3)n[nH]2)n1N=Cc1cccc(OCc2ccccc2)c1 | - | . | 77 | - | . | - | 63 | 32
CC(C)Oc1ccc(S(=O)(=O)N2CCOCC2)cc1NC(=O)CN1C(=O)NC2(CCCC2)C1=O | - | - | - | - | - | - | . | .
COc1cc(C2C(=O)c3ccccc3C2=O)ccc1O | - | - | - | - | - | - | . | .
O=C1/C(=C/c2ccc(O)cc2)SC(=S)N1CC1CCCO1 (stereo unspecified) | - | - | - | - | - | - | . | .
O=C1C2Sc3[nH]c(=O)sc3C(c3ccccc3)C2C(=O)N1c1ccc(Cl)cc1 (stereo unspecified) | - | - | 35.9 | - | - | - | - | 8.7
COc1ccc(C(=O)O)cc1S(=O)(=O)Nc1cc(Cl)ccc1N1CCOCC1 | - | - | - | - | - | - | . | .
CCc1ccc(NC(=O)C(CC)Sc2nc3ccsc3c(=O)n2CCC(=O)O)cc1 (stereo unspecified) | - | - | 38 | - | - | - | - | 4.4
O=C(Nc1ccc(C(=O)O)cc1)/C(=C\C=C\c1ccccc1)NC(=O)c1ccc(Br)cc1 | - | - | 72.0 | - | - | - | 65.8 | 31.6
O=C(COc1ccccc1-c1ccccc1)N/N=C/c1ccc2ccccc2c1 | - | - | - | - | - | - | . | .
CCC(CC)COC(=O)C(C#N)c1nc2ccccc2nc1N1CCN(CC)CC1 (stereo unspecified) | - | - | - | - | - | - | . | .
COc1ccc(C)cc1NC(=S)NNC(=O)c1c(Br)cnn1C | - | - | 54 | - | - | - | - | 4.4
O=C(Nc1ccccc1C(=O)O)c1cccc(N2C(=O)c3ccccc3C2=O)c1 | - | - | 35 | - | - | - | - | -
COc1ccc(CN(CC(=O)NCc2ccc(F)cc2)C(=O)c2csnn2)cc1 | - | - | - | - | - | - | . | .
CCOC(=O)c1sc(N2C(=O)C(O)=C(C(=O)c3ccco3)C2c2cccc(Cl)c2)nc1C (stereo unspecified) | - | - | 74 | - | - | - | 57 | 19
COc1ccccc1CN1C(=O)CNC1=S | . | - | . | . | - | . | . | .
CC(C)CN1C(=O)C(=Nc2cccnc2)c2ccccc21 | - | - | - | - | - | - | . | .
SMILES | PRMT1 FP inh | DAGLB inh | rCAG RNA binder | LEDGF integ inh | HTRA1 inh | ABHD4 inh | rCAG bind conf | DNA CAG counter
O=C(N=Nc1c(O)[nH]c2ccccc12)c1cc(NS(=O)(=O)c2cccs2)cc(NS(=O)(=O)c2cccs2)c1 | - | - | 67 | - | - | - | 73 | 35
O=C(O)CCC(=O)Nc1sc2c(c1C(=O)Nc1cccc3ccccc13)CCCCC2 | 24 | - | 43 | - | - | - | - | 15
O=C(CCC1CCCCC1)Nc1ccc(S(=O)(=O)Nc2nccs2)cc1 | - | - | 53 | - | - | - | 43 | 14
O=C(NN1C(=O)C2C3C=CC(C4CC34)C2C1=O)c1cccc(Cl)c1 (stereo unspecified) | - | - | - | - | - | - | . | .
CC(C)(C)c1ccc(CC(=O)N2CCC2(C)C(=O)NS(=O)(=O)c2ccc(Cl)s2)cc1 (stereo unspecified) | - | . | 62 | - | . | - | 61 | 24
COC(=O)CC1=NN(c2ccc(OC)cc2)C(=O)/C1=C\c1ccc(Cl)cc1 | - | - | 68 | - | - | - | 83 | 41
O=C(CSc1nnc(SCc2ccccc2Cl)s1)N/N=C/c1ccc(C(=O)O)cc1 | - | - | 49.2 | - | - | - | 60.4 | 17.3
CCc1ccc2[nH]c3nc(N/N=C/c4cccc(O)c4)nnc3c2c1 | - | - | - | - | - | - | . | .
O=C(CCN1C(=O)/C(=C/c2cccs2)SC1=S)Nc1ccc(C(=O)O)cc1 | - | - | 48 | - | - | - | 35 | 8.1
COc1ccccc1N1CCN(CC(=O)Nc2ccc(Cl)c(C(F)(F)F)c2)CC1 | . | - | . | . | - | . | . | .
C[C@@H](C(=O)Nc1ccc2c(c1)OCCO2)n1c(=O)[nH]c2ccccc2c1=O | - | - | - | - | - | - | . | .
CCc1ccc(-c2n[nH]nc2C2=CC(=O)C[C@H](c3ccc(F)cc3)C2)cc1 | - | - | 37 | - | - | - | 42 | 11
Cc1[nH]c2ccccc2c1/C=N/Nc1ccc([N+](=O)[O-])cc1 | - | - | 56.4 | - | - | - | - | 20.6
COc1ccccc1C(C(C(=O)c1ccccc1)N1CCOCC1)N1CCOCC1 (stereo unspecified) | - | - | - | - | - | - | . | .
COC(=O)[C@]12C[C@H](CC(=O)NCCc3ccccc3OC)C(=O)N(Cc3ccc4c(c3)OCO4)C1=C[C@H](COCc1ccccc1)O[C@@H]2C | - | . | - | - | . | - | . | .
CNc1c(NS(=O)(=O)c2ccc(C(C)(C)C)cc2)c(=O)oc2ccccc12 | - | - | - | - | - | - | . | .
O=C(COC(=O)c1cccc(-n2cnnn2)c1)c1ccc(Br)cc1 | - | - | - | - | - | - | . | .
O=C(O)c1cccc(C(=O)O)c1Br | - | - | - | - | - | - | . | .
CCc1nc(Nc2ccccc2)c2nnn(Cc3ccccc3)c2n1 | - | - | - | - | - | - | . | .
Cc1cc(C)cc(NC(=S)Nc2cccc3ccccc23)c1 | - | - | - | - | - | - | . | .
CCCc1cc(=O)[nH]c(Nc2ccc(OC)c(Cl)c2)n1 | - | - | 36 | - | - | - | - | 11
